Active and inactive are the calls of the source. No cut-off for these calls is given here.
Key:
Rattus norvegicus [1] = test: Antiinflammatory activity in rat assessed as reduction of carrageenan-induced paw oedema at 0.15 mmol/kg, ip administered 5 mins before carrageenan challenge measured after 3.5 hrs; format: functional
Procedure, shortened: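 Rat carrageenan-induced paw oedema; compounds given ip at 0.15 mmol/kg body weight. Result expressed as percent inhibition of oedema relative to controls; mean of 6–8 animals; significance by Student's t test.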

[2] = Inhibition of soybean lipoxygenase assessed as reduction in conversion of sodium linoleate to 13-hydroperoxylinoleic acid up to 7 mins; set-up: species or system Glycine max
Glycine max = test: Competitive inhibition of soybean lipoxygenase 1 mM of sodium linoleate assessed as reduction of 13-hydroperoxylinoleic acid formation up to 7 mins
Procedure, shortened: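 Soybean lipoxygenase run with linoleic acid at 1 mM, above the saturating substrate concentration, under the same conditions as the standard inhibition assay, to test for competitive inhibition.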

Liver = test: Antioxidant activity in rat hepatic microsomal membrane assessed as inhibition of ferrous ascorbate-induced lipid peroxidation after 45 mins by spectrophotometric analysis; format: functional, cell membranes
[3] = Antioxidant activity assessed as DPPH radical scavenging activity at 0.2 mM after 30 mins; format: physicochemical; details: 0.5 h, 200 µM
Rattus norvegicus [4] = test: Antidyslipidemic activity in rat Triton-WR1339-induced hyperlipidemic model assessed as reduction of plasma low density lipoprotein cholesterol level at 0.15 mmol/kg, ip after 24 hrs; format: functional; set-up: scale not given: the % may be the effect or the level left
Procedure, shortened: (§1)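 Hyperlipidemia induced in rats by tyloxapol 200 mg/kg ip; compounds given ip at 150 μmol/kg. Serum total cholesterol, triglycerides and LDL-cholesterol compared with hyperlipidemic controls. Groups of six to eight rats; significance by Student's t test.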

Rattus norvegicus [5] = test: Antiinflammatory activity in rat assessed as reduction of carrageenan-induced paw oedema at 0.30 mmol/kg, ip administered 5 mins before carrageenan challenge measured after 3.5 hrs; format: functional
Rattus norvegicus [6] = test: Antidyslipidemic activity in rat Triton-WR1339-induced hyperlipidemic model assessed as reduction of plasma triglyceride level at 0.15 mmol/kg, ip after 24 hrs; format: functional; set-up: scale not given: the % may be the effect or the level left; procedure, shortened: as §1
Rattus norvegicus [7] = test: Antidyslipidemic activity in rat Triton-WR1339-induced hyperlipidemic model assessed as reduction of plasma total cholesterol level at 0.15 mmol/kg, ip after 24 hrs; format: functional; set-up: scale not given: the % may be the effect or the level left; procedure, shortened: as §1

| SMILES | inhibition in vivo at 150 µmol/kg (Rattus norvegicus [1]) [%] | IC50 [2] [µM] | inhibition (Glycine max) | inhibition (Liver) | Activity [3] | Activity (Rattus norvegicus [4]) [%] | inhibition in vivo at 300 µmol/kg (Rattus norvegicus [5]) [%] | Activity (Rattus norvegicus [6]) [%] | Activity (Rattus norvegicus [7]) [%] |
| --- | --- | --- | --- | --- | --- | --- | --- | --- | --- |
| OC/C=C/c1ccccc1 [CINNAMIC ALCOHOL] | 13 | 250 |  |  |  |  |  |  |  |
| COc1ccc2c(c1)c(CC(=O)OC/C=C/c1ccccc1)c(C)n2C(=O)c1ccc(Cl)cc1 | 56 | 9 | inactive | inactive | Not Active |  |  |  |  |
| O=C(O)c1ccccc1Nc1cccc(C(F)(F)F)c1 [FLUFENAMIC ACID] | 19 |  |  |  |  |  |  |  |  |
| Cc1cccc(Nc2ccccc2C(=O)O)c1C [MEFENAMIC ACID] | 44 |  |  |  |  |  |  |  |  |
| CC(C(=O)OC/C=C/c1ccccc1)c1cccc(C(=O)c2ccccc2)c1 (stereo unspecified) | 55 | 22.5 | inactive | inactive | Not Active |  |  |  |  |
| COc1ccc2cc([C@H](C)C(=O)O)ccc2c1 [NAPROXEN] | 11 |  |  |  |  |  |  |  |  |
| CC(C)Cc1ccc(C(C)C(=O)OC/C=C/c2ccccc2)cc1 (stereo unspecified) | 46 | 6.7 | inactive | inactive | Not Active | 75 | 68 | 77.5 | 53.3 |
| Cc1c(Cl)cccc1Nc1ccccc1C(=O)OC/C=C/c1ccccc1 | 42 | 9.6 | inactive | inactive | Not Active |  |  |  |  |
| Cc1c(Cl)cccc1Nc1ccccc1C(=O)O [TOLFENAMIC ACID] | 24 |  |  |  |  |  |  |  |  |
| CC(Cc1ccc(O)c(O)c1)C(C)Cc1ccc(O)c(O)c1 (stereo unspecified) [NORDIHYDROGUAIARETIC ACID] |  | 1.3 |  |  |  |  |  |  |  |
| O=C(Cc1c[nH]c2ccccc12)OC/C=C/c1ccccc1 | 33 | 116 | inactive | inactive | Not Active |  |  |  |  |
| Cc1cccc(Nc2ccccc2C(=O)OC/C=C/c2ccccc2)c1C | 62 | 38 | inactive | inactive | Not Active |  |  |  |  |
| COc1ccc2c(c1)c(CC(=O)O)c(C)n2C(=O)c1ccc(Cl)cc1 [INDOMETHACIN] | 42 |  |  |  |  |  |  |  |  |
| CC(C)Cc1ccc(C(C)C(=O)O)cc1 (stereo unspecified) [IBUPROFEN] | 36 |  |  |  |  |  |  |  |  |
| COc1ccc2cc([C@H](C)C(=O)OC/C=C/c3ccccc3)ccc2c1 | 60 | 40.5 | inactive | inactive | Not Active |  |  |  |  |
| O=C(OC/C=C/c1ccccc1)c1ccccc1Nc1cccc(C(F)(F)F)c1 | 48 | 9 | inactive | inactive | Not Active | 65.1 |  | 50.1 | 48.4 |
| O=C(CCCCC1CCSS1)OC/C=C/c1ccccc1 (stereo unspecified) | 48 | 11.3 | inactive | inactive | Not Active |  | 57 |  |  |
| O=C(Cc1ccccc1Nc1c(Cl)cccc1Cl)OC/C=C/c1ccccc1 | 53 | 78 | inactive | inactive | Not Active | 76.8 |  | 71.6 | 78.4 |
| O=C(O)Cc1ccccc1Nc1c(Cl)cccc1Cl [DICLOFENAC] | 37 |  |  |  |  |  |  |  |  |
